Rtt109 Vps75 – blocks Candida albicans Rtt109/Vps75 acetyltransferase activity; actives 0.16% (n = 330,000); AID 540336; Q5AAJ8; inhibition, % at 34.9 µM; purified Rtt109/Vps75, ThioGlo CoA-SH fluorescence, 4 h;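 active means inhibition of at least 50% in every replicate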
Target sequence (Q5AAJ8 whole entry, looked up): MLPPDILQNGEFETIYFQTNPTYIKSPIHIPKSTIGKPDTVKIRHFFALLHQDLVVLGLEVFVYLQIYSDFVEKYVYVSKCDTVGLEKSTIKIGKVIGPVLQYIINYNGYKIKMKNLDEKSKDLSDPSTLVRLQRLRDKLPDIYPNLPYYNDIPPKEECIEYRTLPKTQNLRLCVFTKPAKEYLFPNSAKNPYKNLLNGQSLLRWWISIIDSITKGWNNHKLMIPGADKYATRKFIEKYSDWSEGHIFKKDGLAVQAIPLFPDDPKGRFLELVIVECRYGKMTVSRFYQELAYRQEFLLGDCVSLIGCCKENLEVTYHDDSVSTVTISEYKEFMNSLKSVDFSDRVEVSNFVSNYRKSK
CAL PDZ FP-1 – inhibitors of human CAL PDZ peptide binding. AID 602252. Q9HD26. inhibition, % at 24.9 µM. purified CAL PDZ, TMR-peptide fluorescence polarization, 1 h. actives 0.92% (n = 300,000);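 active means mean inhibition of at least 30% with at least half of replicates also reaching 30%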;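 further: 0% = DMSO neutral control and 100% = excess unlabeled competitor peptide PRC23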
CAL PDZ FP-2 – human CAL PDZ-peptide interaction inhibition; Q9HD26; purified CAL PDZ, TMR-peptide fluorescence polarization, 1 h; inhibition, % at 20 µM; actives 0.02% (n = 330,000); AID 504414;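 active means highest replicate inhibition of at least 40%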;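 further: plate controls were DMSO neutral control wells for no effect and unlabeled competitor peptide control wells for full effect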
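System: tagged CAL PDZ domain. Schedule: 1 h room-temperature incubation prior to read. Signal: fluorescence polarization (mP). Measure: percent inhibition from loss of millipolarization.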
CDK5 p35 inh – CDK5/p35 (human) kinase inhibition | Q00535+Q15078 | Recombinant CDK5/p35, ADP-Glo luminescence, 60 min | inhibition, % at 10 µM | actives 0.01% (n = 330,000);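 active means highest replicate inhibition of at least 50% and at least 75% of replicates reaching 50%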;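 further: plate controls were DMSO neutral control for no effect and GW8510 at 10 µM for full effect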
DYRK1A inh – Dyrk1A (rat) kinase inhibition | ADP-Glo luminescence, NFATc1 peptide | inhibition, % at 12.5 µM | actives 0.43% (n = 310,000); in the data active means inhibition above about 50%;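 further: plate controls were vehicle with enzyme for no effect and no enzyme for full effect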
dFosB act-1 – activators of mouse delta FosB homodimer; purified delta FosB, TAMRA-CDK5 oligo fluorescence polarization; percent of positive-control signal above neutral wells; activation, % at 25 µM; actives 0.99% (n = 340,000); AID 493131;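 active means mean activation above about 17%, with every replicate also reaching it, limit read from the data, passing the limit was not always enough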
dFosB act-2 – enhances mouse delta FosB homodimer binding to DNA | shares compounds with dFosB act-1 | purified delta FosB, TAMRA-CDK5 oligo fluorescence polarization; normalised: neutral wells 0, positive control 100 | activation, % at 24.9 µM | 2,400 tested, under 10 active;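 active means highest replicate activation at or above 34% and every replicate reaching that threshold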;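 further: higher polarization means more probe DNA bound by delta FosB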
An asterisk follows results filed as active; / = not tested or not shown. Shown are actives, neighbours in structure and some others; about 2.2% of the full set was active somewhere.

SMILES	Rtt109 Vps75	CAL PDZ FP-1	CAL PDZ FP-2	CDK5 p35 inh	DYRK1A inh	dFosB act-1	dFosB act-2
CC1Cc2ccccc2N1C(=O)c1ccc(N2CCCCC2)c([N+](=O)[O-])c1 (stereo not given)	-2	-2	0	0	-4	-10	/
Cc1occc1C(=O)NNC(=S)Nc1cccc([N+](=O)[O-])c1	17	1	1	1	38	5	/
COc1ccc(Br)c(C(=O)OCC(=O)N2CCC(Cc3ccccc3)CC2)c1	10	/	-2	0	/	-10	/
Cc1cc(C(=O)CS(=O)(=O)c2ccc(Cl)cc2)cc(C)c1O	2	8	1	0	5	3	/
CCOc1ccc(S(=O)(=O)Nc2nc3ccccc3nc2-n2ccc(=NC(=O)c3cccs3)cc2)cc1	3	-5	-2	0	-2	40*	6
NC(=O)CC(NC(=O)Cc1cccc2ccccc12)c1ccc(NCc2ccc(F)cc2)c([N+](=O)[O-])c1 (stereo not given)	-3	-1	-1	-1	1	32*	-6
CC(C)c1ccc(NC(=O)c2cc(S(=O)(=O)N3CCCCC3)c[nH]2)cc1	-1	/	0	0	-3	2	/
Cc1ccc(CNc2ccc3nnc(-c4ccccc4)n3n2)cc1	5	-7	-1	-2	1	23*	5
CCOc1ccc(/C=C/C(=O)Oc2ccccc2)cc1	7	-1	0	2	2	-14	/
CN(C)c1nc(NCc2ccccc2)nc(N/N=C/c2cccc(Br)c2)n1	0	0	-3	0	-3	57*	4
CC(C)C[C@@H](CN1CCCC1CN1C(=S)NC[C@@H]1Cc1ccc(O)cc1)N1C[C@H](Cc2ccc(O)cc2)N(CC2CCCCCC2)C1=S (stereo not given in full)	-7	-1	-1	1	/	21*	2
CCCCn1c(N)c(N(CC(C)C)C(=O)c2cccc(S(=O)(=O)N3CCCCCC3)c2)c(=O)[nH]c1=O	13	/	-2	0	10	39*	-5
Cc1cccc(-n2nnnc2SCC(=O)c2cc(C)n(Cc3ccco3)c2C)c1	-2	0	-1	0	-2	21*	1
Cc1ccc(-c2nc3ncccc3o2)cc1NC(=S)NC(=O)c1ccco1	-6	-4	-3	1	0	-20	/
S=C(c1cn(CCOc2cccc3ccccc23)c2ccccc12)N1CCCC1	6	1	0	-2	-2	27*	1
CC(C)c1ccc(NC(=O)[C@H](NC(=O)[C@@H]2Cc3ccccc3CN2)c2ccccc2)cc1	5	0	-4	2	-4	57*	5
Cc1ccsc1/C=N/NC(=O)c1nnn(-c2nonc2N)c1-c1ccc2c(c1)OCO2	9	2	-2	0	2	-3	/
C[C@H](CO)N1C[C@H](C)[C@@H](CN(C)C(=O)NC2CCCCC2)Oc2c(NC(=O)Nc3ccccc3)cccc2C1=O	10	-10	-6	-2	0	-1	/
Cc1cccc(C)c1NC(=O)COC(=O)c1ccc(N2CCCC2)c([N+](=O)[O-])c1	-7	-2	-2	-1	-1	51*	6
CN1CCN(c2nc(-c3cccnc3)nc3ccccc23)CC1	-12	0	-3	1	18	-23	/
O=C(CSc1nnc(NC2CCCCC2)s1)N1CCOCC1	2	0	-1	1	/	-6	/
Cc1nn2c(COc3ccc(NC(=O)c4ccccc4Cl)cc3)nnc2c2ccccc12	3	-4	-7	1	-2	26*	-3
O=c1[nH]cnc2c1sc1nc(C(F)F)cc(-c3ccccc3)c12	-4	-4	0	0	/	32*	4
Clc1cccc(CN2CCN(Cc3nc(CCc4ccccc4)no3)CC2)c1	-1	-4	-1	1	/	-2	/
Cc1cc2c(c(=O)n1CCc1ccccc1)C(c1ccco1)C(C#N)=C(N)O2 (stereo not given)	-24	-4	-2	-1	7	7	/
SMILES	Rtt109 Vps75	CAL PDZ FP-1	CAL PDZ FP-2	CDK5 p35 inh	DYRK1A inh	dFosB act-1	dFosB act-2
CCOC(=O)c1ccccc1NC(=O)Cn1c(-c2nonc2N)nc2ccccc21	5	-4	0	-1	6	5	/
CCCOC(=O)c1cccc(NC(=O)COc2ccc([N+](=O)[O-])cc2)c1	-1	-4	-1	-2	-7	19*	3
CCN(CC)CCNc1ncnc2c1sc1nc(N3CCOCC3)c3c(c12)CCCC3	2	-12	-7	-1	/	31*	-6
Cc1ccc(-c2c(C(=O)O)c3ccccc3[nH]c2=O)cc1	-2	2	0	2	3	1	/
COc1ccc(-c2nc(-c3ccncc3)no2)c(OC)c1	-11	/	-2	0	12	1	/
Cc1cccc2sc(N(CCN(C)C)C(=O)c3ccc4ccccc4c3)nc12	24	6	-2	1	-5	7	/
N#Cc1ccccc1Cn1c(=O)n(Cc2ccc(C(=O)NCc3ccco3)cc2)c(=O)c2ccccc21	-2	2	-1	-1	4	11	/
COc1cccc(CNC(=O)CCC2CCCN(C(=O)C3=CC(=O)CC(C)(C)O3)C2)c1 (stereo not given)	4	-3	1	0	-2	-9	/
COc1cccc(NC(=O)Nc2nnc(Cc3ccc(F)cc3)s2)c1	4	-5	/	1	-2	29*	-1
O=C(NC1CCC(CC2CCC(NC(=O)C(Cl)Cl)CC2)CC1)C(Cl)Cl (stereo not given)	-1	-3	1	-1	/	59*	6
COc1ccc(NC(=O)Cn2nnc(C(=O)Nc3ccc(F)c(Cl)c3)c2N)cc1OC	29	-4	-3	1	-4	23*	3
COc1cc(/C=C/C(=O)Nc2cccnc2)cc(OC)c1OC	-1	-13	-3	0	9	18*	5
CCc1cc2cc3c(cc2nc1SCC(=O)Nc1cc(C)on1)OCO3	-7	-5	-2	0	-7	49*	-2
COc1ccc(NC(=O)NNC(=O)COc2ccc(Cl)cc2C)cc1OC	2	-2	-1	-3	-3	45*	4
CCc1ccc(N(CC(=O)NC2CCCCC2)C(=O)CCC(=O)Nc2ccccn2)cc1	11	-6	-1	0	1	-9	/

Compound activity (PubChem BioAssay)
